Test results reported in ChEMBL document CHEMBL3585325, “Discovery of (1R,2S)-2-{[(2,4-Dimethylpyrimidin-5-yl)oxy]methyl}-2-(3-fluorophenyl)-N-(5-fluoropyridin-2-yl)cyclopropanecarboxamide (E2006): A Potent and Efficacious Oral Orexin Receptor Antagonist” (J Med Chem, 2015).

Tests used:
[1] = Plasma concentration in C57BL/6NCrlCrlj mouse at 10 mg/kg, po administered as single dose measured after 3 hrs by LC-MS/MS analysis; assay type: ADME, organism-based
How it was run: (§1)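 Male C57BL/6NCrlCrlj mice given a single 10 mg/kg oral dose as a suspension in 0.5% aqueous methylcellulose. At 1 or 3 h, under pentobarbital anesthesia, CSF was taken from the cisterna magna and then blood from the abdominal aorta (spun to plasma). Samples were acetonitrile-precipitated with deuterated internal standard and run by LC-MS/MS. Values are mean with SEM.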

Mus musculus [2] = test: Sleep promoting activity in C57BL/6NCrlCrlj mouse assessed as reduction in wakefulness time at 10 mg/kg, po administered immediately prior to beginning of dark cycle measured during first 3 hrs after drug administration by electroencephalogram/electromyogram analysis (reference value: 116.7 min); assay type: functional
How it was run: (§2)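 Male C57BL/6NCrlCrlj mice implanted with EEG/EMG electrodes were dosed orally in 10% Cremophor EL, 5% DMSO in saline just before lights-off (ZT12) and recorded from ZT12 to ZT20. Group sizes were n=6 dosed and n=7 vehicle. Stages were scored by software with blinded visual confirmation; cumulative first-3-h times are mean with SEM. Dunnett's test was run after one-way ANOVA.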

Mus musculus [3] = test: Sleep promoting activity in C57BL/6NCrlCrlj mouse assessed as increase in REM sleep at 10 mg/kg, po administered immediately prior to beginning of dark cycle measured during first 3 hrs after drug administration by electroencephalogram/electromyogram analysis (reference value: 0.6 min); assay type: functional; how it was run: as §2
[4] = target: T1, Orexin/Hypocretin receptor type 1 (Homo sapiens, UniProt O43613); test: Binding affinity to human OX1R by radioligand displacement binding assay
T1 sequence (O43613 whole entry): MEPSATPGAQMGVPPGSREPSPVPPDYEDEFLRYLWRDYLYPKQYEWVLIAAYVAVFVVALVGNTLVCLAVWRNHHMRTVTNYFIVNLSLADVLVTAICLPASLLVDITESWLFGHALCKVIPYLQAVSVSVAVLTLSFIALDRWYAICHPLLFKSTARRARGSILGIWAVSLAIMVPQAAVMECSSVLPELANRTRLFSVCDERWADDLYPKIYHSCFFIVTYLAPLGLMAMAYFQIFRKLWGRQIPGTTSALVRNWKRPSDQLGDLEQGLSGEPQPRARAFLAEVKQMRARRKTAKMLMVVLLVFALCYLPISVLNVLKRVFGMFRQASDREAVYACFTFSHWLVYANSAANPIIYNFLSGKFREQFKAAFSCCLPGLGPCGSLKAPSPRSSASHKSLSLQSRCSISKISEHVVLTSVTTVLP
How it was run: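 Ki values come from single experiments run in triplicate.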

[5] = Metabolic stability in human liver microsomes assessed as residual ratio at 0.1 uM after 15 mins by LC-MS analysis; assay type: ADME; conditions: read-out: Stability
How it was run: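 Compound at 0.1 μM in 0.1% DMSO incubated with human liver microsomes (0.2 mg/mL), with or without an NADPH-generating system, for 15 min at 37 °C. Reaction stopped with acetonitrile/methanol (7:3) containing propranolol internal standard. Parent compound was measured by LC-MS; residual ratio given with NADPH relative to without.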

Cytochrome P450 1A2 = target: T2, Cytochrome P450 1A2 (Homo sapiens, UniProt P05177); test: Inhibition of CYP1A2 in human liver microsomes using phenacetin as susbtrate incubated for 30 mins prior to substrate addition for 10 mins by LC-MS/MS analysis; assay type: ADME
T2 sequence (P05177 whole entry): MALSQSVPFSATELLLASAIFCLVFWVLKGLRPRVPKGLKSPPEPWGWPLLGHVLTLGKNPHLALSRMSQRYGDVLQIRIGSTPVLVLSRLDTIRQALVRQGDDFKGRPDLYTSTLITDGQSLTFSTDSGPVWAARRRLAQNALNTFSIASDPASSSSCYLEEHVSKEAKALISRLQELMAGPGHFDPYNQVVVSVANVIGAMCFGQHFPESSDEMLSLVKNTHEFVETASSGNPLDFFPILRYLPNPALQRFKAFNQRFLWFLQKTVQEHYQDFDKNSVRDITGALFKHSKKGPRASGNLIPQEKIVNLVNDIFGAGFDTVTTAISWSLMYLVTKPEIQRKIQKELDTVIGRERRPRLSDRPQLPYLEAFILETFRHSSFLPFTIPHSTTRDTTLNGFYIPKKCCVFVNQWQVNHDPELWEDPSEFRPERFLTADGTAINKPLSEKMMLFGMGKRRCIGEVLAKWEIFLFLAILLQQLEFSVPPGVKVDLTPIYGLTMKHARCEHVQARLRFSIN

Cytochrome P450 2C9 = Cytochrome P450 2C9 (Homo sapiens, UniProt P11712); test: Inhibition of CYP2C9 in human liver microsomes using tolbutamide as susbtrate incubated for 30 mins prior to substrate addition for 10 mins by LC-MS/MS analysis; assay type: ADME
Cytochrome P450 2C9, sequence (P11712 whole entry): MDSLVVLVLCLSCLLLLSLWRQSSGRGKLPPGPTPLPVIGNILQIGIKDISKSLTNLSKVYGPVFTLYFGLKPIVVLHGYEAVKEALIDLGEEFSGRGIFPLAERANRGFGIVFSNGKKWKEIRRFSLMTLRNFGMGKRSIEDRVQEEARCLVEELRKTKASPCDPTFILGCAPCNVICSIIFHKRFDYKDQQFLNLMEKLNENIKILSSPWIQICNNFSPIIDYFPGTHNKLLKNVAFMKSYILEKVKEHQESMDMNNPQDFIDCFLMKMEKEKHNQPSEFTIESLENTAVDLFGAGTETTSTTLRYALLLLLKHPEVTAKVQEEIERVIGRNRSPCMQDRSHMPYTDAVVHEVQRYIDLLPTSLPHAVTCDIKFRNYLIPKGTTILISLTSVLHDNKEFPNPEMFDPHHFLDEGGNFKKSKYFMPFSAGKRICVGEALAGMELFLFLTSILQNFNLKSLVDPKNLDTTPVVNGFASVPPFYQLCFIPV

Cytochrome P450 2D6 = Cytochrome P450 2D6 (Homo sapiens, UniProt P10635); test: Inhibition of CYP2D6 in human liver microsomes using bufuralol as susbtrate incubated for 30 mins prior to substrate addition for 10 mins by LC-MS/MS analysis; assay type: ADME
Cytochrome P450 2D6, sequence (P10635 whole entry): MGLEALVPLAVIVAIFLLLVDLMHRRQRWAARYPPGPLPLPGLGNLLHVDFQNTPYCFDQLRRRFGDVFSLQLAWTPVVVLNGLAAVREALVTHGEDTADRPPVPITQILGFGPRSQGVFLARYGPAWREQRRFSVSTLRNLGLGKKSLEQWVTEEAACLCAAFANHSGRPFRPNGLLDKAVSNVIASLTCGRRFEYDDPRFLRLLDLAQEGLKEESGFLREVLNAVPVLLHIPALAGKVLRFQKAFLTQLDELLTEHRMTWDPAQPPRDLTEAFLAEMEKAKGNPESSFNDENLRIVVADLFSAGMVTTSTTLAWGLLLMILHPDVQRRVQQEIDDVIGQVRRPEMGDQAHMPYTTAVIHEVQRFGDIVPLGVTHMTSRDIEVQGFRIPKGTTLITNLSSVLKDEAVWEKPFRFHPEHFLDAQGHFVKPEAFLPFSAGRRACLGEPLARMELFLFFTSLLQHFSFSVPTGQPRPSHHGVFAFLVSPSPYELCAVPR

[6] = Volume of distribution at steady state in C57BL/6NCrlCrlj mouse at 1 mg/kg, iv by LC-MS/MS analysis; assay type: ADME, organism-based; conditions: in vivo, read-out: Vdss
How it was run: (§3)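 Male C57BL/6NCrlCrlj mice dosed intravenously at 1 mg/kg in 10% DMSO in water. Blood was taken from the tail vein at set time points and spun to plasma. Concentrations were measured by LC-MS/MS (MRM, positive mode) against a 1/x²-weighted standard curve with internal standard. Parameters came from noncompartmental analysis.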

[7] = Half life in C57BL/6NCrlCrlj mouse at 1 mg/kg, iv by LC-MS/MS analysis; assay type: ADME, organism-based; conditions: in vivo; how it was run: as §3
[8] = AUC (0 to infinity) in C57BL/6NCrlCrlj mouse at 10 mg/kg, po by LC-MS/MS analysis; assay type: ADME, organism-based; design: dose 10 mg/kg, route oral, time infinity; conditions: in vivo
How it was run: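 Male C57BL/6NCrlCrlj mice dosed orally at 10 mg/kg in 10% Cremophor EL, 5% DMSO in saline. Tail-vein blood was taken at set time points and spun to plasma. Quantified by LC-MS/MS (MRM, positive mode) with internal standard and a 1/x²-weighted calibration. Parameters came from noncompartmental analysis.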

[9] = AUC (0 to infinity) in C57BL/6NCrlCrlj mouse at 30 mg/kg, po by LC-MS/MS analysis; assay type: ADME, organism-based; design: dose 30 mg/kg, time infinity, route oral; conditions: in vivo
[10] = Cmax in C57BL/6NCrlCrlj mouse at 30 mg/kg, po by LC-MS/MS analysis; assay type: ADME, organism-based; design: dose 30 mg/kg, route oral; conditions: in vivo
[11] = Oral bioavailability in C57BL/6NCrlCrlj mouse at 30 mg/kg by LC-MS/MS analysis; assay type: ADME, organism-based; conditions: in vivo
[12] = Plasma concentration in C57BL/6NCrlCrlj mouse at 10 mg/kg, po administered as single dose measured after 1 hr by LC-MS/MS analysis; assay type: ADME, organism-based; how it was run: as §1

Cc1ncc(OC[C@@]2(c3cccc(F)c3)C[C@H]2C(=O)Nc2ccc(F)cn2)c(C)n1 [LEMBOREXANT]
concentration at 3 h [1]: 158 nM | Time (Mus musculus [2]): 77.1 min | Time (Mus musculus [3]): 3.6 min | Ki [4]: 0.006 µM | remaining at 0.25 h, 0.1 µM [5]: 90% | IC50 (Cytochrome P450 1A2): > 20 µM | IC50 (Cytochrome P450 2C9): > 20 µM | IC50 (Cytochrome P450 2D6): > 20 µM | Vd [6]: 2.71 L/kg | half-life [7]: 2.16 h | AUC(0-inf) [8]: 1910 ng·h/mL | AUC(0-inf) [9]: 4130 ng·h/mL | Cmax [10]: 961 ng/mL | bioavailability [11]: 13.4% | concentration at 1 h [12]: 633 nM
